# According to ChEMBL document CHEMBL1140895, “Synthesis of antisense oligonucleotides containing 2'-O-psoralenylmethoxyalkyl adenosine for photodynamic regulation of point mutations in RNA” (Bioorg Med Chem, 2009):
# Calls of active or inactive are those of the source. No cut-off for these calls is given here.
# Assays:
# [1] = Binding affinity to oligoribonucleotide ORN-U assessed as photo-cross-linking efficiency with ORN-U after UVA irradiation of 120 min by time course photo cross linking study
# [2] = Binding affinity to oligoribonucleotide ORN-U assessed as photo-cross-linking efficiency with ORN-U after UVA irradiation of 1 min by time course photo cross linking study
# [3] = Binding affinity to oligoribonucleotide ORN-U assessed as formation of stable A form like duplex with ORN-U by UV spectroscopy
# [4] = Binding affinity to oligoribonucleotide ORN-G assessed as thermal stability by UV melting study
# Outline: (§1)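 Duplex melting curves were recorded by UV absorbance with temperature ramped at 1.0 °C/min. Each oligonucleotide was at 2.0 µM in 100 mM phosphate buffer (pH 7.0) containing 0.1 M NaCl.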
# [5] = Binding affinity to oligoribonucleotide ORN-G assessed as photo-cross-linking efficiency with ORN-G after UVA irradiation of 1 min by time course photo cross linking study
# [6] = Binding affinity to oligoribonucleotide ORN-U assessed as intercalation by fluorescence spectroscopy
# [7] = Binding affinity to oligoribonucleotide ORN-U assessed as thermal stability by UV melting study
# Outline: as §1
# [8] = Binding affinity to oligoribonucleotide ORN-U assessed as photo cross linking activity by reversed phase HPLC
# Outline: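 Equimolar 2′-Ps-oligo and ORN (2.0 µM each) were denatured at 85 °C for 5 min and slowly cooled to 37 °C in 100 mM sodium phosphate (pH 7.0) with 0.1 M NaCl. Samples were irradiated with UVA (365 nm transilluminator, 1.6 mW/cm²) and analysed by C18 reversed-phase HPLC (TEAA pH 7.0/acetonitrile gradient, 40 °C oven) to follow intact ORN and cross-linked product.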
SMILES,Activity [1] [%],photo-cross-linking efficiency [2] [%],Activity [3],Tm [4] [°C],photo-cross-linking efficiency [5] [%],Activity [6],Tm [7] [°C],Activity [8]
Cc1oc2c(C)c3oc(=O)cc(C)c3cc2c1CO[C@@H]1[C@H](OP(=O)(O)OC[C@H]2O[C@@H](n3ccc(N)nc3=O)C[C@@H]2OP(=O)(O)OC[C@H]2O[C@@H](n3cnc4c(N)ncnc43)C[C@@H]2OP(=O)(O)OC[C@H]2O[C@@H](n3cnc4c(=O)[nH]c(N)nc43)C[C@@H]2OP(=O)(O)OC[C@H]2O[C@@H](n3ccc(N)nc3=O)C[C@@H]2OP(=O)(O)OC[C@H]2O[C@@H](n3cc(C)c(=O)[nH]c3=O)C[C@@H]2OP(=O)(O)OC[C@H]2O[C@@H](n3ccc(N)nc3=O)C[C@@H]2OP(=O)(O)OC[C@H]2O[C@@H](n3ccc(N)nc3=O)C[C@@H]2O)[C@@H](COP(=O)(O)O[C@H]2C[C@H](n3cnc4c(N)ncnc43)O[C@@H]2COP(=O)(O)O[C@H]2C[C@H](n3ccc(N)nc3=O)O[C@@H]2COP(=O)(O)O[C@H]2C[C@H](n3ccc(N)nc3=O)O[C@@H]2COP(=O)(O)O[C@H]2C[C@H](n3cnc4c(=O)[nH]c(N)nc43)O[C@@H]2COP(=O)(O)O[C@H]2C[C@H](n3ccc(N)nc3=O)O[C@@H]2COP(=O)(O)O[C@H]2C[C@H](n3cnc4c(N)ncnc43)O[C@@H]2COP(=O)(O)O[C@H]2C[C@H](n3cc(C)c(=O)[nH]c3=O)O[C@@H]2CO)O[C@H]1n1cnc2c(N)ncnc21,35,3,,,,,,
Cc1oc2c(C)c3oc(=O)cc(C)c3cc2c1COCCO[C@@H]1[C@H](OP(=O)(O)OC[C@H]2O[C@@H](n3ccc(N)nc3=O)C[C@@H]2OP(=O)(O)OC[C@H]2O[C@@H](n3cnc4c(N)ncnc43)C[C@@H]2OP(=O)(O)OC[C@H]2O[C@@H](n3cnc4c(=O)[nH]c(N)nc43)C[C@@H]2OP(=O)(O)OC[C@H]2O[C@@H](n3ccc(N)nc3=O)C[C@@H]2OP(=O)(O)OC[C@H]2O[C@@H](n3cc(C)c(=O)[nH]c3=O)C[C@@H]2OP(=O)(O)OC[C@H]2O[C@@H](n3ccc(N)nc3=O)C[C@@H]2OP(=O)(O)OC[C@H]2O[C@@H](n3ccc(N)nc3=O)C[C@@H]2O)[C@@H](COP(=O)(O)O[C@H]2C[C@H](n3cnc4c(N)ncnc43)O[C@@H]2COP(=O)(O)O[C@H]2C[C@H](n3ccc(N)nc3=O)O[C@@H]2COP(=O)(O)O[C@H]2C[C@H](n3ccc(N)nc3=O)O[C@@H]2COP(=O)(O)O[C@H]2C[C@H](n3cnc4c(=O)[nH]c(N)nc43)O[C@@H]2COP(=O)(O)O[C@H]2C[C@H](n3ccc(N)nc3=O)O[C@@H]2COP(=O)(O)O[C@H]2C[C@H](n3cnc4c(N)ncnc43)O[C@@H]2COP(=O)(O)O[C@H]2C[C@H](n3cc(C)c(=O)[nH]c3=O)O[C@@H]2CO)O[C@H]1n1cnc2c(N)ncnc21,,75,Active,59.1,7,Active,63.1,Active
Cc1cn([C@H]2C[C@H](OP(=O)(O)OC[C@H]3O[C@@H](n4cnc5c(N)ncnc54)C[C@@H]3OP(=O)(O)OC[C@H]3O[C@@H](n4ccc(N)nc4=O)C[C@@H]3OP(=O)(O)OC[C@H]3O[C@@H](n4cnc5c(=O)[nH]c(N)nc54)C[C@@H]3OP(=O)(O)OC[C@H]3O[C@@H](n4ccc(N)nc4=O)C[C@@H]3OP(=O)(O)OC[C@H]3O[C@@H](n4ccc(N)nc4=O)C[C@@H]3OP(=O)(O)OC[C@H]3O[C@@H](n4cnc5c(N)ncnc54)C[C@@H]3OP(=O)(O)OC[C@H]3O[C@@H](n4cnc5c(N)ncnc54)C[C@@H]3OP(=O)(O)OC[C@H]3O[C@@H](n4ccc(N)nc4=O)C[C@@H]3OP(=O)(O)OC[C@H]3O[C@@H](n4cnc5c(N)ncnc54)C[C@@H]3OP(=O)(O)OC[C@H]3O[C@@H](n4cnc5c(=O)[nH]c(N)nc54)C[C@@H]3OP(=O)(O)OC[C@H]3O[C@@H](n4ccc(N)nc4=O)C[C@@H]3OP(=O)(O)OC[C@H]3O[C@@H](n4cc(C)c(=O)[nH]c4=O)C[C@@H]3OP(=O)(O)OC[C@H]3O[C@@H](n4ccc(N)nc4=O)C[C@@H]3OP(=O)(O)OC[C@H]3O[C@@H](n4ccc(N)nc4=O)C[C@@H]3O)[C@@H](CO)O2)c(=O)[nH]c1=O,,,,58.9,,,67.3,

# Other lines, results leading:
Activity [1] [%],photo-cross-linking efficiency [2] [%],Activity [3],Tm [4] [°C],photo-cross-linking efficiency [5] [%],Activity [6],Tm [7] [°C],Activity [8],SMILES
,,Active,60.2,,Active,64,,Cc1oc2c(C)c3oc(=O)cc(C)c3cc2c1COCCCCO[C@@H]1[C@H](OP(=O)(O)OC[C@H]2O[C@@H](n3ccc(N)nc3=O)C[C@@H]2OP(=O)(O)OC[C@H]2O[C@@H](n3cnc4c(N)ncnc43)C[C@@H]2OP(=O)(O)OC[C@H]2O[C@@H](n3cnc4c(=O)[nH]c(N)nc43)C[C@@H]2OP(=O)(O)OC[C@H]2O[C@@H](n3ccc(N)nc3=O)C[C@@H]2OP(=O)(O)OC[C@H]2O[C@@H](n3cc(C)c(=O)[nH]c3=O)C[C@@H]2OP(=O)(O)OC[C@H]2O[C@@H](n3ccc(N)nc3=O)C[C@@H]2OP(=O)(O)OC[C@H]2O[C@@H](n3ccc(N)nc3=O)C[C@@H]2O)[C@@H](COP(=O)(O)O[C@H]2C[C@H](n3cnc4c(N)ncnc43)O[C@@H]2COP(=O)(O)O[C@H]2C[C@H](n3ccc(N)nc3=O)O[C@@H]2COP(=O)(O)O[C@H]2C[C@H](n3ccc(N)nc3=O)O[C@@H]2COP(=O)(O)O[C@H]2C[C@H](n3cnc4c(=O)[nH]c(N)nc43)O[C@@H]2COP(=O)(O)O[C@H]2C[C@H](n3ccc(N)nc3=O)O[C@@H]2COP(=O)(O)O[C@H]2C[C@H](n3cnc4c(N)ncnc43)O[C@@H]2COP(=O)(O)O[C@H]2C[C@H](n3cc(C)c(=O)[nH]c3=O)O[C@@H]2CO)O[C@H]1n1cnc2c(N)ncnc21
,50,Active,58.8,9,Active,62.7,Active,Cc1oc2c(C)c3oc(=O)cc(C)c3cc2c1COCCCO[C@@H]1[C@H](OP(=O)(O)OC[C@H]2O[C@@H](n3ccc(N)nc3=O)C[C@@H]2OP(=O)(O)OC[C@H]2O[C@@H](n3cnc4c(N)ncnc43)C[C@@H]2OP(=O)(O)OC[C@H]2O[C@@H](n3cnc4c(=O)[nH]c(N)nc43)C[C@@H]2OP(=O)(O)OC[C@H]2O[C@@H](n3ccc(N)nc3=O)C[C@@H]2OP(=O)(O)OC[C@H]2O[C@@H](n3cc(C)c(=O)[nH]c3=O)C[C@@H]2OP(=O)(O)OC[C@H]2O[C@@H](n3ccc(N)nc3=O)C[C@@H]2OP(=O)(O)OC[C@H]2O[C@@H](n3ccc(N)nc3=O)C[C@@H]2O)[C@@H](COP(=O)(O)O[C@H]2C[C@H](n3cnc4c(N)ncnc43)O[C@@H]2COP(=O)(O)O[C@H]2C[C@H](n3ccc(N)nc3=O)O[C@@H]2COP(=O)(O)O[C@H]2C[C@H](n3ccc(N)nc3=O)O[C@@H]2COP(=O)(O)O[C@H]2C[C@H](n3cnc4c(=O)[nH]c(N)nc43)O[C@@H]2COP(=O)(O)O[C@H]2C[C@H](n3ccc(N)nc3=O)O[C@@H]2COP(=O)(O)O[C@H]2C[C@H](n3cnc4c(N)ncnc43)O[C@@H]2COP(=O)(O)O[C@H]2C[C@H](n3cc(C)c(=O)[nH]c3=O)O[C@@H]2CO)O[C@H]1n1cnc2c(N)ncnc21
